Tests used:
[1] = Partition co-efficient, log P of the compound; assay type: physicochemical; conditions: octanol/water
[2] = Inhibition of soybean 15-lipoxygenase; set-up: species or system Glycine max
Method in brief: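 Soybean 15-lipoxygenase (final 167 U/mL, kept on ice) in 0.2 M borate buffer pH 9.00 with linoleic acid (134 µM) substrate. Activity followed as absorbance increase at 234 nm from 30 to 90 s after enzyme addition. Compounds added in ethanol (final 1%); ethanol-only uninhibited controls measured at regular intervals. IC50 by linear interpolation between points around 50% activity.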

logP [1] | IC50 [2] [µM] | SMILES
2.49 | 48 | Cc1nc(N2CCCC2)nc2c1Nc1ccccc1S2
2.98 | 76 | Cc1nc(N2CCC(C)CC2)nc2c1Nc1ccccc1S2
2.19 | 34 | CCN1CCN(c2nc(C)c3c(n2)Sc2ccccc2N3)CC1
1.7 | 53 | Cc1nc(N2CCOCC2)nc2c1Nc1ccccc1S2
1.95 | > 200 | Cc1nc(N2CCC(O)CC2)nc2c1Nc1ccccc1S2
3.15 | > 200 | Cc1nc(N2CCN(c3ccccc3)CC2)nc2c1Nc1ccccc1S2
2.74 | 58 | Cc1nc(N2CCCCC2)nc2c1Nc1ccccc1S2
1.95 | 18 | Cc1nc(N2CCN(C)CC2)nc2c1Nc1ccccc1S2

— ChEMBL document CHEMBL1142901, “Design and synthesis of pyrimido[4,5-b][1,4]benzothiazine derivatives, as potent 15-lipoxygenase inhibitors” (Bioorg Med Chem, 2007)
